# SENP6 block – SENP6 protease inhibitors, primary screen, biochemical, luminescence, uHTS | Sentrin-specific protease 6 (Homo sapiens), Q9GZR1 | 330,000 compounds, 1.8% hits | Recombinant SENP6 catalytic domain, aminoluciferin luminescence | inhibition, % at 10 µM;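 active means inhibition above about 50% at the single tested dose, limit read from the data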
# Target sequence (Q9GZR1 628-1112 limits assumed): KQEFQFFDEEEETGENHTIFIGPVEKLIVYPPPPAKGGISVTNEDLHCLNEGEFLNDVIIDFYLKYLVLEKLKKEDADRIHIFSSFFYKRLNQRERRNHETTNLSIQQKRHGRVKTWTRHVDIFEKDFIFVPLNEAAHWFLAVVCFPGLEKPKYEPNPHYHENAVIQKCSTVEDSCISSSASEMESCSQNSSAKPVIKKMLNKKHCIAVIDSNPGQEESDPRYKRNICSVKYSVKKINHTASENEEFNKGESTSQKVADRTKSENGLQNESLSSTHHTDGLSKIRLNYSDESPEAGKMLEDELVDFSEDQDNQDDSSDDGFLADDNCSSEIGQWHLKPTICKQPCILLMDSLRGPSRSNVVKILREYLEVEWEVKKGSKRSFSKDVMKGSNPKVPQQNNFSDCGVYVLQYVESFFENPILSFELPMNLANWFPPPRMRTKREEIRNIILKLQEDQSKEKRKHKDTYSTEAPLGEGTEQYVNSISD
# SENP1 FRET inh – human SENP1 catalytic domain inhibitors, primary screen, biochemical, FRET, uHTS | Sentrin-specific protease 1 (Homo sapiens), Q9P0U3 | recombinant SENP1 catalytic domain, CyPet-SUMO1-YPet FRET cleavage | inhibition, % at 10 µM | 360,000 compounds, 0.21% hits | AID 624204, 2012;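 active means inhibition at least 30% at 10 µM, raw YFP signal under a set limit, fluorescence ratio 0.5 to 1.5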
#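 Material – human SENP1 catalytic domain · Input – SENP1 enzyme, 20 pM final · Compound dosing – single concentration of 10 µM compound, 0.5% DMSO final · Timing – enzyme reaction for 50 min at room temperature, dark · Measured by – FRET fluorescence in CFP and YFP emission channels · Control set – no-enzyme wells low, DMSO-plus-enzyme wells high control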
# Platelet DG rel – inhibitors of platelet dense granule secretion, primary screen, cell-based, MLPCN, human platelets; 300,000 compounds, 0.22% hits; AID 1663, 2009; inhibition, %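 (compounds screened at 7.5 µM in platelet-rich plasma)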; human platelet-rich plasma, SFLLRN dense granule ATP release, luminescence;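 active means mean replicate score, as percent of positive control, at or above 50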
# SENP7 block – SENP7 protease inhibitors, primary screen, biochemical, luminescence, uHTS; Sentrin-specific protease 7 (Homo sapiens), Q9BQF6; recombinant SENP7, Z-RLRGG-aminoluciferin luminescence, 40 min; inhibition, % at 5 µM; 330,000 compounds, 1.5% hits;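 active means inhibition above about 50% at the single test dose, limit read from the data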
# SENP8 block-1 – human SENP8 protease inhibitors, primary screen, biochemical, fluorescence, Nedd8 protein substrate, uHTS. Sentrin-specific protease 8 (Homo sapiens), Q96LD8. recombinant SENP8. inhibition, % at 20 µM. 360,000 compounds, 0.64% hits; in the data active means inhibition mostly above about 40%, no sharp cut-off; inactive means mostly below about 27%
# SENP8 block-2 – SENP8 protease inhibitors, primary screen, biochemical, luminescence. Sentrin-specific protease 8 (Homo sapiens), Q96LD8. purified SENP8, Z-RLRGG-aminoluciferin cleavage. inhibition, % at 10 µM. 330,000 compounds, 1.2% hits. AID 2540, 2010; in the data active means inhibition above about 50%
# SENP8 conf – SENP8 protease inhibitors, retest, confirmation, biochemical, luminescence, single concentration; Recombinant SENP8, Z-RLRGG-aminoluciferin luminescence, 60 min; 6,200 compounds, 40% hits; shares compounds with SENP7 block; AID 488912, 2010; inhibition, % at 12.5 µM;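 active means mean inhibition across replicates above about 50%, limit read from the data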
# SENP6 conf – SENP6 protease inhibitors, confirmation, biochemical, luminescence, single concentration; shares compounds with SENP7 block; recombinant SENP6, Z-RLRGG-aminoluciferin luminescence; inhibition, % at 12.5 µM; 6,200 compounds, 58% hits
# SENP7 conf – SENP7 protease inhibitors, retest, confirmation, biochemical, luminescence, single concentration | shares compounds with SENP7 block | inhibition, % at 12.5 µM | recombinant SENP7, Z-RLRGG-aminoluciferin luminescence, 40 min | 6,200 compounds, 69% hits
# Casp3 SENP sel – caspase-3 protease inhibitors, confirmation, selectivity assay for SENP inhibitor project, biochemical, single concentration; shares compounds with SENP7 block; purified caspase-3, Z-DEVD-aminoluciferin luminescence, 60 min; inhibition, % at 12.5 µM; 6,200 compounds, 60% hits; AID 488918, 2010;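 active means mean inhibition above about 50%, limit read from the data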
# Target sequence (P42574 28-227 limits assumed): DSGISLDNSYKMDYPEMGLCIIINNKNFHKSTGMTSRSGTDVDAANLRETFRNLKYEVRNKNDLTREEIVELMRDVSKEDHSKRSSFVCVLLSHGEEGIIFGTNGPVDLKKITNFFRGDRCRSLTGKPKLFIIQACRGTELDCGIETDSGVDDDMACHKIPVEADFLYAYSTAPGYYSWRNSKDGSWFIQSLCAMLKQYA
# SENP luc ctr – counter-screen for SENP inhibitors: luminescence interference | shares compounds with SENP7 block | Pre-incubated SENP8/Z-RLRGG-aminoluciferin, luciferase luminescence interference | inhibition, % at 12.5 µM | 6,200 compounds, 39% hits | AID 488919;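 active means mean inhibition above about 50% when retested at one dose, limit read from the data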
# A number is an active result; i = inactive; nt = no result shown. Rows were chosen to be rich in hits. Some 2.6% of all compounds tested hit in one or more screens of this group.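 How the source made its calls, unless noted: active means mean inhibition above about 50% in the one-dose retest (limit read from the data); inactive means the rest.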
SMILES,SENP6 block,SENP1 FRET inh,Platelet DG rel,SENP7 block,SENP8 block-1,SENP8 block-2,SENP8 conf,SENP6 conf,SENP7 conf,Casp3 SENP sel,SENP luc ctr
Nc1c(C(=O)Nc2ccc3c(c2)OCCO3)nnn1Cc1ccc(Br)cc1,i,i,i,i,i,i,nt,nt,nt,nt,nt
Cc1ccc2c(c1)Cc1nc3ccccc3nc1-2,98,i,i,100,i,96,i,99,103,98,68
O=C1C(Nc2ccccc2)=CC(c2ccc(O)cc2)N1c1ccccc1 (centres undefined),58,i,i,i,i,i,i,i,i,i,i
COc1cc(-c2ccc(Nc3ccccc3C(=O)O)c(OC)c2)ccc1Nc1ccccc1C(=O)O,73.8,i,nt,i,i,60.0,i,55.0,i,i,68.6
Cc1cc(NS(=O)(=O)c2ccc(NC(=O)NC3CCCCC3)cc2)no1,i,i,i,i,i,i,nt,nt,nt,nt,nt
CCOC(=O)N1CCN(S(=O)(=O)c2c(C)nc3sccn3c2=O)CC1,i,i,i,i,i,i,nt,nt,nt,nt,nt
O=[N+]([O-])c1ccc(CSc2ccc(S(=O)(=O)N3CCCC3)cn2)cc1,i,i,nt,i,i,i,nt,nt,nt,nt,nt
Cn1c(O)c(N=Nc2nc(-c3ccccc3)cs2)c2ccccc21,i,45.9,i,58.8,i,i,i,i,i,i,i
COc1ccc2nc(NC(=O)c3cccs3)sc2c1,96.1,i,i,97.2,i,94.3,i,i,i,i,i
Nn1c(SCC(=O)NC2CCS(=O)(=O)C2)nc2scc(-c3ccccc3)c2c1=O (centres undefined),i,i,nt,i,i,i,nt,nt,nt,nt,nt
Cc1cccc(N=Nc2c(C)c(C#N)c(O)[nH]c2=O)c1,i,i,i,i,i,i,nt,nt,nt,nt,nt
Cc1onc(C(=O)NC2CCCCC2)c1[N+](=O)[O-],i,i,i,i,i,i,nt,nt,nt,nt,nt
Cc1ncoc1C(=O)NC1CCCc2c1cnn2-c1ccc(C(C)(C)C)cc1 (centres undefined),i,i,i,i,i,i,nt,nt,nt,nt,nt
O=[N+]([O-])c1ccc(O)c(C=Nc2cccc3ncccc23)c1,89.9,i,i,i,i,74.7,i,i,i,i,i
Cc1nc2nc(-c3ccccc3)cc(=O)n2[nH]1,i,i,i,55,i,i,57,52,84,85,66
COc1ccc(/C=C2\CCc3ccccc3C2=O)cc1OC,52,i,i,i,i,i,69,62,62,i,i
O=C1C=C(Nc2ccc(F)cc2)c2ccccc2C1=O,82,i,nt,i,i,72,i,89,i,i,i
Cc1cccc(Nc2nc(-c3cccs3)cs2)n1,90,i,i,81,i,89,i,96,102,76,87
Cn1cc([N+](=O)[O-])c(C(=O)NC2CCCCCC2)n1,i,i,i,i,i,i,nt,nt,nt,nt,nt
COCCNC(=O)c1ccc2c3n(nc2c1)-c1ccccc1CO3,i,i,i,i,i,i,nt,nt,nt,nt,nt
Cc1c(N/N=C(\C#N)C(=O)c2ccc(Cl)cc2)c(=O)n(-c2ccccc2)n1C,nt,i,i,nt,i,nt,nt,nt,nt,nt,nt
COc1ccc(CCNC(=O)CN2c3cccc4cccc(c34)S2(=O)=O)cc1,i,i,nt,i,i,i,nt,nt,nt,nt,nt
NC(=O)c1cc2c3ccccc3ccn2c1-c1ccccc1,nt,i,i,nt,i,nt,nt,nt,nt,nt,nt
O=[N+]([O-])c1cc(/C=N/N/C(=N/c2ccccn2)c2ccccn2)ccc1O,i,34,i,i,47,i,nt,nt,nt,nt,nt
c1ccc(OCc2nc3ccccc3[nH]2)cc1,60.5,i,i,53.7,i,i,i,50.9,84.8,81.7,67.9
SMILES,SENP6 block,SENP1 FRET inh,Platelet DG rel,SENP7 block,SENP8 block-1,SENP8 block-2,SENP8 conf,SENP6 conf,SENP7 conf,Casp3 SENP sel,SENP luc ctr
CN(C)c1ccc(C2NC(=O)c3ccccc3N2)cc1 (centres undefined),90.6,i,i,93.1,i,86.7,i,i,i,i,i
Cc1ccsc1/C=N\NC(=O)c1ccc2c(c1)OCO2,i,i,i,50.3,i,i,i,i,72.1,74.2,i
Cc1ccc(C(=O)Nc2ccc3c(c2)OCO3)o1,50,i,nt,i,i,i,i,i,67,77,52
COc1cccc(NC(=O)c2ncc(Cl)c(Cl)c2Cl)c1,69.5,i,i,90.3,i,86.9,i,88.9,100.6,91.4,i
Cc1cccc(C(=O)O/N=C(\N)c2ccc(Cl)cc2)c1,i,i,i,i,i,i,nt,nt,nt,nt,nt
COc1ccccc1CCC(=O)OCC(=O)NC1CC1,i,i,i,i,i,i,nt,nt,nt,nt,nt
COc1cccc(CCc2nnc(N)s2)c1,i,i,i,i,i,i,nt,nt,nt,nt,nt
Cc1ccc(/C=C/c2nnc(-c3ccccc3)o2)cc1,86,i,i,i,i,76,i,63,89,80,i
O=C(/C=C/c1ccccc1)n1cnnc1SC/C=C/c1ccccc1,59,i,i,i,i,i,i,i,68,i,i
Cc1nc2ccc(NC(=O)c3ccc(Cl)c([N+](=O)[O-])c3)cc2s1,i,i,i,i,i,i,nt,nt,nt,nt,nt
Cc1nn(C)c(=O)n1-c1ccc(OCc2ccccc2)cc1,73.5,i,i,75.8,i,i,55.0,55.5,85.9,89.6,69.4

# Source: PubChem BioAssay
